From article PMC11626521 (RSC Advances, 2024) come the findings set out here.

Holding throughout (assay): anti-proliferation assay
One test deals with HGC-27. It counts as cell-based, human. A digest of the protocol:
(§1)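 Seeding was 4000 cells per well, with overnight adherence. Media: HGC-27 and GES-1 in RPMI 1640; HT-29 and HCT-116 in McCoy's 5A; HeLa in DMEM; all with 10% FBS and 1% penicillin–streptomycin, 37 °C, 5% CO2. Test compounds ran 0–500 μM in 3-fold dilutions for 72 h. Read-out was CCK8 (0.5 mM WST-8, 10 μM PMS) for 0.5–2 h, absorbance 450 nm, IC50 from viability. SI = IC50(GES-1)/IC50(HGC-27).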

A further test concerns HeLa. It is filed as cell-based, human. The following applies: read-out: IC50 HeLa; 72 h treatment, CCK8. A digest of the protocol: as §1
A further test deals with HCT-116. It counts as cell-based, human. The following applies: read-out: IC50 HCT-116; 72 h treatment, CCK8. An outline of the steps:
as §1

For the next test, the system named is GES-1. It is filed as cell-based. The note with it: read-out: IC50 GES-1; normal human gastric mucosa cell line, 72 h treatment, CCK8. A digest of the protocol:
as §1

For a further test, the system named is HT-29. It is filed as cell-based, human. The following applies: read-out: IC50 HT-29; 72 h treatment, CCK8. A digest of the protocol:
as §1

Structures are written as SMILES.

As a reminder, the IC50 is the point on the concentration scale where inhibition reaches its midpoint. Regarding `O=c1[nH]cc(F)c(=O)[nH]1` [5-FU], the “SI (GES-1/HGC-27)” value with HGC-27 (SI = IC50 (GES-1)/IC50 (HGC-27)) was 0.85. Further, the IC50 was determined as 4.75 ± 0.18 µM in the test on HGC-27 (read-out: IC50 HGC-27, 72 h treatment, CCK8); 3.43 ± 0.33 µM in the test on HeLa; 3.32 ± 0.3 µM with HCT-116; 4.03 ± 0.19 µM in the test with GES-1; 4.6 ± 0.55 µM in the test on HT-29.
